This passage reports MIC50 and IC50 results from ChEMBL document CHEMBL3297693, “Novel 3-arylfuran-2(5H)-one-fluoroquinolone hybrid: design, synthesis and evaluation as antibacterial agent” (Bioorg Med Chem, 2014).

For one test, the system named is Escherichia coli. In words: Antimicrobial activity against multiple drug-resistant Escherichia coli ATCC 35218 after 8 to 10 hrs by MTT proliferation assay. The class given is functional. In short, it runs like this: (§1)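 Broth microdilution in LB medium in 96-well plates, inoculum about 10⁵ cfu/mL, serially diluted compounds, sterile medium as blank control. MTT (3 mg/mL in PBS) added, then 4–5 h at room temperature. Dye extracted with SDS lysis buffer (10% SDS, 5% isopropanol, pH about 3.5) for 8–10 h at room temperature. Absorbance read at 570 nm, control OD 1.0–2.0. MIC₅₀ reported.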

Another test deals with Bacillus subtilis. Put plainly: Antimicrobial activity against tetracycline-resistant Bacillus subtilis ATCC 6633 after 8 to 10 hrs by MTT proliferation assay. The class given is functional. Put shortly:
as §1
(Formazan colour is commonly taken as a measure of viable cells.)

A further test relates to Staphylococcus aureus. Put plainly: Antimicrobial activity against […] Staphylococcus aureus ATCC 25923 after 8 to 10 hrs by MTT proliferation assay. Type of test: functional. In short, it runs like this:
as §1

Test [1] is described as follows: Inhibition of Staphylococcus aureus TyrRS expressed in Escherichia coli assessed as tRNA aminoacylation pre-incubated for 10 mins using Escherichia coli MRE600 tRNA and L-[ring-3,5-3H]tyrosine by liquid scintillation counting. Put shortly:
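S. aureus TyrRS overexpressed in E. coli and purified to about 98% (SDS–PAGE). Enzyme (0.2 nM) preincubated with inhibitor range 10 min at room temperature, then prewarmed mix added at 37 °C. Aliquots quenched in cold 7% TCA, filtered, scintillation counted. Kept linear, under 50% tRNA acylation.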

For another test, the target named is DNA gyrase (Escherichia coli, UniProt P0AES4+P0AES6). Put plainly: Inhibition of Escherichia coli DNA gyrase assessed as reduction in enzyme-mediated DNA supercoiling using relaxed pBR322 substrate incubated for 60 mins by electrophoresis method. The class given is protein-complex assay.

Values after ≈ are worked out from the molar mass of the structure shown.

As a reminder, the MIC50 is an inhibitory concentration at the 50% level, which refers to growth in some studies and to a panel of isolates in others. What is called IC50 is the concentration needed to halve the response being measured.

Consider `CCn1cc(C(=O)O)c(=O)c2cc(F)c(N3CCN(CCOC4=C(c5ccccc5F)C(=O)OC4)CC3)cc21`, for which the results for the MIC50 in the test on Escherichia coli, with Bacillus subtilis and with Staphylococcus aureus were 2.7 mg/L (≈ 5 µM), 2.4 mg/L (≈ 4.45 µM) and 3.3 mg/L (≈ 6.12 µM), respectively.
For `CCn1cc(C(=O)O)c(=O)c2cc(F)c(N3CCN(CCOC4=C(c5ccccc5F)C(=O)OC4)CC3)nc21`, in that order: 2.6 mg/L (≈ 4.81 µM), 1.6 mg/L (≈ 2.96 µM) and 2.6 mg/L (≈ 4.81 µM).
For `Cc1ccc(C2=C(OCCN3CCN(c4cc5c(cc4F)c(=O)c(C(=O)O)cn5C4CC4)CC3)COC2=O)cc1`, in that order: 1.9 mg/L (≈ 3.47 µM), 0.39 mg/L (≈ 0.712 µM) and 0.53 mg/L (≈ 0.968 µM).
As to `CCn1cc(C(=O)O)c(=O)c2cc(F)c(N3CCN(CCOC4=C(c5ccc(Br)cc5)C(=O)OC4)CC3)cc21`, the results for the MIC50 against Escherichia coli, in the test on Bacillus subtilis and against Staphylococcus aureus were 13.5 mg/L (≈ 22.5 µM), above 25 mg/L and 21.6 mg/L (≈ 36 µM), respectively.
For `O=C1OCC(OCCN2CCN(c3cc4c(cc3F)c(=O)c(C(=O)O)cn4-c3ccc(F)cc3)CC2)=C1c1ccccc1OCc1ccccc1`, in that order: 2.8 mg/L (≈ 4.04 µM), 0.58 mg/L (≈ 0.836 µM) and 2.1 mg/L (≈ 3.03 µM).
The like results for `O=C1OCC(OCCN2CCN(c3cc4c(cc3F)c(=O)c(C(=O)O)cn4-c3ccc(F)cc3)CC2)=C1c1ccc(F)cc1` were, in that order, 1.1 mg/L (≈ 1.82 µM), 0.2 mg/L (≈ 0.33 µM) and 0.34 mg/L (≈ 0.561 µM).
Regarding `Cc1ccc(C2=C(OCCN3CCN(c4cc5c(cc4F)c(=O)c(C(=O)O)cn5-c4ccc(F)cc4)CC3)COC2=O)cc1`, the MIC50 in the test on Escherichia coli is 2 mg/L (≈ 3.32 µM); in the test on Bacillus subtilis it was 0.82 mg/L (≈ 1.36 µM); in the test on Staphylococcus aureus, 0.45 mg/L (≈ 0.748 µM).
In the case of `O=C1OCC(OCCN2CCN(c3cc4c(cc3F)c(=O)c(C(=O)O)cn4-c3ccc(F)cc3)CC2)=C1c1ccccc1F`, the MIC50 against Escherichia coli was 0.67 mg/L (≈ 1.11 µM); in the test with Bacillus subtilis it was 0.2 mg/L (≈ 0.33 µM); against Staphylococcus aureus, 0.21 mg/L (≈ 0.347 µM). Further, the results for the IC50 (in test [1]; on DNA gyrase) were 2.81 µM and 3.69 µM, respectively.
As to `O=C1OCC(OCCN2CCN(c3cc4c(cc3F)c(=O)c(C(=O)O)cn4-c3ccc(F)cc3)CC2)=C1c1ccccc1`, the MIC50 in the test on Escherichia coli was determined as 1.2 mg/L (≈ 2.04 µM); against Bacillus subtilis, 0.6 mg/L (≈ 1.02 µM); against Staphylococcus aureus, 0.69 mg/L (≈ 1.17 µM).
Take `CCn1cc(C(=O)O)c(=O)c2cc(F)c(N3CCN(CCOC4=C(c5cccc(Br)c5)C(=O)OC4)CC3)nc21`: the results for the MIC50 in the test on Escherichia coli, with Bacillus subtilis and against Staphylococcus aureus were 12.2 mg/L (≈ 20.3 µM), 4.7 mg/L (≈ 7.81 µM) and 13.1 mg/L (≈ 21.8 µM), respectively.
The like results for `O=C1OCC(OCCN2CCN(c3cc4c(cc3F)c(=O)c(C(=O)O)cn4-c3ccc(F)cc3)CC2)=C1c1ccc(Cl)cc1` were, in that order, 1.7 mg/L (≈ 2.73 µM), 0.51 mg/L (≈ 0.82 µM) and 7.8 mg/L (≈ 12.5 µM).
The like results for `O=C1OCC(OCCN2CCN(c3cc4c(cc3F)c(=O)c(C(=O)O)cn4C3CC3)CC2)=C1c1ccc(Cl)cc1` were, in that order, 1.3 mg/L (≈ 2.29 µM), 0.16 mg/L (≈ 0.282 µM) and 0.49 mg/L (≈ 0.863 µM).
The like results for `COc1ccc(C2=C(OCCN3CCN(c4cc5c(cc4F)c(=O)c(C(=O)O)cn5C4CC4)CC3)COC2=O)cc1` were, in that order, 23.5 mg/L (≈ 41.7 µM), 2.6 mg/L (≈ 4.61 µM) and 6.5 mg/L (≈ 11.5 µM).
`CCn1cc(C(=O)O)c(=O)c2cc(F)c(N3CCN(CCOC4=C(c5ccccc5Cl)C(=O)OC4)CC3)cc21`: the figures for the MIC50 against Escherichia coli, in the test with Bacillus subtilis and in the test with Staphylococcus aureus were 2.5 mg/L (≈ 4.5 µM), 0.9 mg/L (≈ 1.62 µM) and 0.43 mg/L (≈ 0.773 µM), respectively.
Regarding `O=C1OCC(OCCN2CCN(c3cc4c(cc3F)c(=O)c(C(=O)O)cn4C3CC3)CC2)=C1c1ccc(F)cc1`, the results for the MIC50 against Escherichia coli, against Bacillus subtilis and against Staphylococcus aureus were 0.37 mg/L (≈ 0.671 µM), 0.16 mg/L (≈ 0.29 µM) and 0.24 mg/L (≈ 0.435 µM), respectively. Also, the figures for the concentration for half-maximal inhibition (IC50) (in test [1]; at DNA gyrase) were 1.29 µM and 2.84 µM, respectively.
Consider `O=C1OCC(OCCN2CCN(c3cc4c(cc3F)c(=O)c(C(=O)O)cn4-c3ccc(F)cc3)CC2)=C1c1cccc(Cl)c1`, for which the MIC50 against Escherichia coli stood at 0.89 mg/L (≈ 1.43 µM); in the test on Bacillus subtilis, 0.75 mg/L (≈ 1.21 µM); against Staphylococcus aureus, 0.44 mg/L (≈ 0.707 µM).
For `O=C1OCC(OCCN2CCN(c3cc4c(cc3F)c(=O)c(C(=O)O)cn4-c3ccc(F)cc3)CC2)=C1c1ccccc1Cl`, the MIC50 in the test on Escherichia coli was found to be 0.72 mg/L (≈ 1.16 µM); against Bacillus subtilis, 0.37 mg/L (≈ 0.595 µM); in the test with Staphylococcus aureus it was 0.25 mg/L (≈ 0.402 µM). Moreover, the values for the half-inhibitory concentration (IC50) (in test [1]; on DNA gyrase) were 6.37 µM and 4.05 µM, respectively.
Regarding `O=C1OCC(OCCN2CCN(c3cc4c(cc3F)c(=O)c(C(=O)O)cn4-c3ccc(F)cc3)CC2)=C1c1ccc(Br)cc1`, the MIC50 worked out at 4.2 mg/L (≈ 6.3 µM) in the test on Escherichia coli, 2.9 mg/L (≈ 4.35 µM) with Bacillus subtilis and 11.1 mg/L (≈ 16.7 µM) in the test with Staphylococcus aureus.
The like results for `CCn1cc(C(=O)O)c(=O)c2cc(F)c(N3CCN(CCOC4=C(c5cccc(Cl)c5)C(=O)OC4)CC3)nc21` were, in that order, 2.9 mg/L (≈ 5.21 µM), 15.3 mg/L (≈ 27.5 µM) and 8.7 mg/L (≈ 15.6 µM).
The like results for `O=C1OCC(OCCN2CCN(c3cc4c(cc3F)c(=O)c(C(=O)O)cn4C3CC3)CC2)=C1c1ccc(Br)cc1` were, in that order, 3.8 mg/L (≈ 6.2 µM), 2.6 mg/L (≈ 4.25 µM) and 8.5 mg/L (≈ 13.9 µM).
Regarding `O=C1OCC(OCCN2CCN(c3cc4c(cc3F)c(=O)c(C(=O)O)cn4C3CC3)CC2)=C1c1ccccc1`, the MIC50 against Escherichia coli was determined as 1 mg/L (≈ 1.87 µM); in the test on Bacillus subtilis it was 0.23 mg/L (≈ 0.431 µM); against Staphylococcus aureus, 0.64 mg/L (≈ 1.2 µM). The IC50 in test [1] was 7.12 µM; on DNA gyrase, 5.77 µM.
The like results for `O=C1OCC(OCCN2CCN(c3cc4c(cc3F)c(=O)c(C(=O)O)cn4C3CC3)CC2)=C1c1ccccc1F` were, in that order, 0.11 mg/L (≈ 0.199 µM), 0.09 mg/L (≈ 0.163 µM), 0.19 mg/L (≈ 0.344 µM), 0.12 µM and 1.15 µM.
With `CCn1cc(C(=O)O)c(=O)c2cc(F)c(N3CCN(CCOC4=C(c5ccccc5)C(=O)OC4)CC3)cc21`, the MIC50 against Escherichia coli is above 25 mg/L; in the test with Bacillus subtilis, 16.6 mg/L (≈ 31.8 µM); with Staphylococcus aureus, 18.9 mg/L (≈ 36.2 µM).
Regarding `CCn1cc(C(=O)O)c(=O)c2cc(F)c(N3CCN(CCOC4=C(c5ccc(Cl)cc5)C(=O)OC4)CC3)cc21`, the MIC50 in the test on Escherichia coli is 19.5 mg/L (≈ 35.1 µM); in the test on Bacillus subtilis, 18.5 mg/L (≈ 33.3 µM); against Staphylococcus aureus, 15.9 mg/L (≈ 28.6 µM).
Turning to `O=C1OCC(OCCN2CCOCC2)=C1c1ccc(O)cc1`, in test [1], the IC50 came to 0.1 µM.
In the case of `O=C1OCC(OCCN2CCN(c3cc4c(cc3F)c(=O)c(C(=O)O)cn4-c3ccc(F)cc3)CC2)=C1c1cccc(Br)c1`, the MIC50 in the test with Escherichia coli stood at 4.4 mg/L (≈ 6.6 µM); against Bacillus subtilis, 0.43 mg/L (≈ 0.645 µM); with Staphylococcus aureus, 0.39 mg/L (≈ 0.585 µM).
For `CCn1cc(C(=O)O)c(=O)c2cc(F)c(N3CCN(CCOC4=C(c5ccc(Cl)cc5)C(=O)OC4)CC3)nc21`, in that order: 9.6 mg/L (≈ 17.2 µM), 13.2 mg/L (≈ 23.7 µM) and 24.9 mg/L (≈ 44.7 µM).
For `O=C(O)c1cn(C2CC2)c2cc(N3CCNCC3)c(F)cc2c1=O` [CIPROFLOXACIN], in that order: 5.65 mg/L (≈ 17.1 µM), 2.7 mg/L (≈ 8.15 µM) and 6.82 mg/L (≈ 20.6 µM).
For `CCn1cc(C(=O)O)c(=O)c2cc(F)c(N3CCN(CCOC4=C(c5ccccc5)C(=O)OC4)CC3)nc21`, in that order: 5.6 mg/L (≈ 10.7 µM), 12.6 mg/L (≈ 24.1 µM) and 6.8 mg/L (≈ 13 µM).
